Laboratory results as given in ChEMBL document CHEMBL1122190, “Mammary tumor inhibiting effect of 3,3'-diacetoxy-alpha, beta-dialkylstilbenes and of related stilbene oxides” (1982).

What was measured:
[1] = target: T1, Estrogen receptor (Mus musculus) (UniProt O08537+P19785); assay: Uterotrophic activity in mice at 800 ug dose; type: functional, tissue-based; settings: Uterus
Outline: (§1)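 Dorfman uterine weight test in immature female NMRI mice (20 days old at start, 10-12 g; ten per group). Compound given sc daily in olive oil for 3 days. Animals killed 24 h after last injection; uteri removed, dried at 100 °C for 24 h and weighed.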

[2] = target: T1, Estrogen receptor (Mus musculus); assay: Uterotrophic activity in mice at 80 ug dose; type: functional, tissue-based; settings: Uterus; outline: as §1
[3] = target: T1, Estrogen receptor (Mus musculus); assay: Uterotrophic activity in mice at 8 ug dose; type: functional, tissue-based; settings: Uterus; outline: as §1
[4] = target: T1, Estrogen receptor (Mus musculus); assay: Antiuterotrophic activity in mice at 100 ug dose; type: functional
Outline: (§2)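 Dorfman uterine weight test in immature female NMRI mice, ten per group, 20 days old and 10-12 g at start. Compounds were given in olive oil sc once daily for 3 days. Mice were killed 24 h after the last injection, and uteri were removed, dried at 100 °C for 24 h and weighed.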

[5] = target: T1, Estrogen receptor (Mus musculus); assay: Antiuterotrophic activity in mice at 50 ug dose; type: functional; outline: as §2
[6] = target: T1, Estrogen receptor (Mus musculus); assay: Antiuterotrophic activity in mice at 5 ug dose; type: functional; outline: as §2
[7] = target: T1, Estrogen receptor (Mus musculus); assay: Percent inhibition of estrone-stimulated uterine growth in immature mouse at 100 ug dose; type: functional; outline: as §2
[8] = target: T1, Estrogen receptor (Mus musculus); assay: Percent inhibition of estrone-stimulated uterine growth in immature mouse at 5 ug dose; type: functional; outline: as §2
Mus musculus [9] = assay: Effect on estrogen and progesterone receptors positive hormone-dependent postmenopausal human mammary carcinoma tumor growth in nude mice at 1.0 mg/kg/day dose; type: functional
Outline: (§3)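 Nude mice carried serially transplanted hormone-dependent human mammary carcinoma. Compounds in olive oil were given sc 6 times a week for 4-5 weeks. Two tumor diameters were measured weekly, and size at treatment start was set as 1. Tumor size was averaged after 5 weeks of therapy.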

Mus musculus [10] = assay: Effect on estrogen and progesterone receptors positive hormone-dependent postmenopausal human mammary carcinoma tumor growth in nude mice at 2.0 mg/kg/day; type: functional; outline: as §3
Rattus norvegicus [11] = assay: Effect on DMBA-induced hormone-dependent mammary carcinoma tumor growth in rats at 0.5 mg/kg/day; type: functional
Outline: (§4)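 Female Sprague-Dawley rats received a single 20 mg DMBA dose by gastric intubation at 50 days of age. About 4 weeks later, rats bearing at least one tumor >140 mm² were grouped in tens. Compounds in olive oil were given sc 6 times a week for 28 days. Tumor area (length × width) was measured twice weekly.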

Rattus norvegicus [12] = assay: Effect on DMBA-induced hormone-dependent mammary carcinoma tumor growth in rats at 4.0 mg/kg/day; type: functional; outline: as §4
Rattus norvegicus [13] = assay: Effect on DMBA-induced hormone-dependent mammary carcinoma tumor growth in rats at 0.5 mg/kg/day (initial tumor number); type: functional; outline: as §4
Rattus norvegicus [14] = assay: Effect on DMBA-induced hormone-dependent mammary carcinoma tumor number in rats at 0.5 mg/kg/day; type: functional; outline: as §4
Rattus norvegicus [15] = assay: Effect on DMBA-induced hormone-dependent mammary carcinoma tumor growth in rats at 1.0 mg/kg/day (initial tumor number); type: functional; outline: as §4
Rattus norvegicus [16] = assay: Effect on DMBA-induced hormone-dependent mammary carcinoma tumor number in rats at 1.0 mg/kg/day; type: functional; outline: as §4
Rattus norvegicus [17] = assay: Effect on DMBA-induced hormone-dependent mammary carcinoma tumor growth in rats at 4.0 mg/kg/day (initial tumor number); type: functional; outline: as §4
Rattus norvegicus [18] = assay: Effect on DMBA-induced hormone-dependent mammary carcinoma tumor number in rats at 4.0 mg/kg/day; type: functional; outline: as §4
Rattus norvegicus [19] = assay: Percent remission of DMBA-induced hormone-dependent mammary carcinoma in rats at 1.0 mg/kg/day; type: functional; outline: as §4
Rattus norvegicus [20] = assay: Percent unchanged DMBA-induced hormone-dependent mammary carcinoma in rats at 1.0 mg/kg/day; type: functional; outline: as §4
Rattus norvegicus [21] = assay: Percent partial remission of DMBA-induced hormone-dependent mammary carcinoma in rats at 1.0 mg/kg/day; type: functional; outline: as §4
Rattus norvegicus [22] = assay: Percent progression of DMBA-induced hormone-dependent mammary carcinoma in rats at 1.0 mg/kg/day; type: functional; outline: as §4
Rattus norvegicus [23] = assay: Percent remission of DMBA-induced hormone-dependent mammary carcinoma in rats at 4.0 mg/kg/day; type: functional; outline: as §4
Rattus norvegicus [24] = assay: Percent unchanged DMBA-induced hormone-dependent mammary carcinoma in rats at 4.0 mg/kg/day; type: functional; outline: as §4
Rattus norvegicus [25] = assay: Percent partial remission of DMBA-induced hormone-dependent mammary carcinoma in rats at 4.0 mg/kg/day; type: functional; outline: as §4
Rattus norvegicus [26] = assay: Percent progression of DMBA-induced hormone-dependent mammary carcinoma in rats at 4.0 mg/kg/day; type: functional; outline: as §4
Rattus norvegicus [27] = assay: Percent remission of DMBA-induced hormone-dependent mammary carcinoma in rats at 0.5 mg/kg/day; type: functional; outline: as §4
Rattus norvegicus [28] = assay: Percent unchanged DMBA-induced hormone-dependent mammary carcinoma in rats at 0.5 mg/kg/day; type: functional; outline: as §4
Rattus norvegicus [29] = assay: Percent partial remission of DMBA-induced hormone-dependent mammary carcinoma in rats at 0.5 mg/kg/day; type: functional; outline: as §4
Rattus norvegicus [30] = assay: Percent progression of DMBA-induced hormone-dependent mammary carcinoma in rats at 0.5 mg/kg/day (Percent of tumors with progression); type: functional; outline: as §4
Rattus norvegicus [31] = assay: Effect on DMBA-induced hormone-dependent mammary carcinoma tumor growth in rats at 1.0 mg/kg/day; type: functional; outline: as §4
[32] = target: T1, Estrogen receptor (Mus musculus); assay: Percent inhibition of estrone-stimulated uterine growth in immature mouse at 50 ug dose; type: functional; outline: as §2
[33] = tested on: Estrogen receptor (Bos taurus); assay: In vitro relative binding affinity for Estrogen receptor compared to [3H]estradiol
[34] = target: T1, Estrogen receptor (Mus musculus); assay: Uterotrophic activity in mice at 500 ug dose; type: functional, tissue-based; settings: Uterus; outline: as §1
[35] = target: T1, Estrogen receptor (Mus musculus); assay: Uterotrophic activity in mice at 50 ug dose; type: functional, tissue-based; settings: Uterus; outline: as §1
[36] = target: T1, Estrogen receptor (Mus musculus); assay: Uterotrophic activity in mice at 5 ug dose; type: functional, tissue-based; settings: Uterus; outline: as §1
[37] = target: T1, Estrogen receptor (Mus musculus); assay: Antiuterotrophic activity in mice at 25 ug dose; type: functional; outline: as §2
[38] = target: T1, Estrogen receptor (Mus musculus); assay: Uterotrophic activity in mice at 100 ug dose; type: functional, tissue-based; settings: Uterus; outline: as §2
[39] = target: T1, Estrogen receptor (Mus musculus); assay: Percent inhibition of estrone-stimulated uterine growth in immature mouse at 25 ug dose; type: functional; outline: as §2
Mus musculus [40] = assay: Effect on estrogen and progesterone receptors positive hormone-dependent postmenopausal human mammary carcinoma tumor growth in nude mice at 2.8 mg/kg/day; type: functional; outline: as §3

T1 sequence (O08537 whole entry, looked up): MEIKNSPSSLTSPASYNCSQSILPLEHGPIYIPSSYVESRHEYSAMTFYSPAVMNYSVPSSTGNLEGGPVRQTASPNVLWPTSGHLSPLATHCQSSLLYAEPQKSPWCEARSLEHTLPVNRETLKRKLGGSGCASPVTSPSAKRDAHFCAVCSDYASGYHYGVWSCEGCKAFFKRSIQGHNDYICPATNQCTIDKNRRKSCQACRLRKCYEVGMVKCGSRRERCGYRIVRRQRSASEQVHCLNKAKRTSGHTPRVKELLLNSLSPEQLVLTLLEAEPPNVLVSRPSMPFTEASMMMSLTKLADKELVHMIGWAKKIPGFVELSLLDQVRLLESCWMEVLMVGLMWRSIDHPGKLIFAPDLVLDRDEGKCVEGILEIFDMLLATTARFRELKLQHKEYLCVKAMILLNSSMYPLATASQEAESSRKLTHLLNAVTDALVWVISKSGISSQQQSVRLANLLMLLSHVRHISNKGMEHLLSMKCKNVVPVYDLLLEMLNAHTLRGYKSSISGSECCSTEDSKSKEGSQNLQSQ
T1 sequence (P19785 whole entry, looked up): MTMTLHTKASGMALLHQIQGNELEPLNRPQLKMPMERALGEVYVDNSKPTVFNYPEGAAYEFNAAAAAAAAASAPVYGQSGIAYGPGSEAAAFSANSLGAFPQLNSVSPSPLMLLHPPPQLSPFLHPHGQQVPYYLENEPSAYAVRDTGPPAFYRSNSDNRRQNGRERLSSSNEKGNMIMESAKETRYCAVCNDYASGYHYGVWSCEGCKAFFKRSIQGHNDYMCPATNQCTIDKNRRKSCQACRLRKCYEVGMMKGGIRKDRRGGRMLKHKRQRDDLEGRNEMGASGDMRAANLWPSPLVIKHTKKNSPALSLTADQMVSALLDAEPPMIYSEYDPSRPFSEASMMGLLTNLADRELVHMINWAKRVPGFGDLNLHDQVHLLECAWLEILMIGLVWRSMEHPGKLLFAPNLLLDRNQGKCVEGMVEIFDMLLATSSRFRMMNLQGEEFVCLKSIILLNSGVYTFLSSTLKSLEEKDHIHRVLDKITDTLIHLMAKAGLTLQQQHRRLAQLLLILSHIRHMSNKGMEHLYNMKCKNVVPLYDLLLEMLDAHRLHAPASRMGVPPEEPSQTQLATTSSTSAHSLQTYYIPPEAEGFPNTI

Which Effect [1] does the source give for `CCC1(c2cccc(O)c2)OC1(CC)c1cccc(O)c1` (stereo not given) here?
The Effect was 43.6.

What about the Effect [2] of the same compound?
Its Effect is 33.

What about the Effect [3] of the same compound?
The Effect was 29.4.

What about the Effect [4] of the same compound?
The Effect was 42.2.

What about the Effect [5] of the same compound?
Its Effect is 33.

What about the Effect [6] of the same compound?
The Effect was 27.6.

What about the inhibition [7] of the same compound?
The inhibition was 2.7%.

What about the inhibition [8] of the same compound?
Its inhibition is 52.5%.

What about the Tumor size (Mus musculus [9]) of the same compound?
The Tumor size was 2.9.

What about the Tumor size (Mus musculus [10]) of the same compound?
The Tumor size was 1.85.

What about the Change (Rattus norvegicus [11]) of the same compound?
The Change was 18%.

And the Change (Rattus norvegicus [12])?
Its Change is -16%.

And the No. of tumors (Rattus norvegicus [13])?
Its No. of tumors is 27.

What about the No. of tumors (Rattus norvegicus [14]) of the same compound?
Its No. of tumors is 18.

What about the No. of tumors (Rattus norvegicus [15]) of the same compound?
Its No. of tumors is 31.

And the No. of tumors (Rattus norvegicus [16])?
The No. of tumors was 10.

And the No. of tumors (Rattus norvegicus [17])?
The No. of tumors was 29.

And the No. of tumors (Rattus norvegicus [18])?
The No. of tumors was 4.

And the Tumors (Rattus norvegicus [19])?
The Tumors was 76%.

And the Tumors (Rattus norvegicus [20])?
The Tumors was 0%.

And the Tumors (Rattus norvegicus [21])?
Its Tumors is 13%.

And the Tumors (Rattus norvegicus [22])?
Its Tumors is 10%.

What about the Tumors (Rattus norvegicus [23]) of the same compound?
Its Tumors is 61%.

And the Tumors (Rattus norvegicus [24])?
The Tumors was 12%.

What about the Tumors (Rattus norvegicus [25]) of the same compound?
The Tumors was 12%.

What about the Tumors (Rattus norvegicus [26]) of the same compound?
The Tumors was 15%.

What about the Tumors (Rattus norvegicus [27]) of the same compound?
The Tumors was 69%.

What about the Tumors (Rattus norvegicus [28]) of the same compound?
The Tumors was 5%.

What about the Tumors (Rattus norvegicus [29]) of the same compound?
Its Tumors is 13%.

And the Tumors (Rattus norvegicus [30])?
Its Tumors is 13%.

And the Change (Rattus norvegicus [31])?
The Change was -52%.

And the inhibition [32]?
The inhibition was 34.3%.

And the RBA [33]?
Its RBA is 5.4%.

With `CCCC1(c2cccc(OC(C)=O)c2)OC1(CCC)c1cccc(OC(C)=O)c1` (stereo not given) as the compound, how does the Effect [34] read?
The Effect was 33.3.

And the Effect [35]?
Its Effect is 22.1.

And the Effect [36]?
The Effect was 21.8.

And the Effect [4]?
The Effect was 39.4.

What about the Effect [37] of the same compound?
The Effect was 36.3.

And the Effect [6]?
The Effect was 34.1.

And the Effect [38]?
Its Effect is 31.1.

What about the inhibition [7] of the same compound?
The inhibition was 0%.

And the inhibition [39]?
The inhibition was 7.8%.

And the inhibition [8]?
The inhibition was 15.6%.

What about the Tumor size (Mus musculus [40]) of the same compound?
Its Tumor size is 1.85.

And the RBA [33]?
Its RBA is 1.7%.
